Experimental findings from ChEMBL document CHEMBL1152612, “Ursolic acid derivatives induce cell cycle arrest and apoptosis in NTUB1 cells associated with reactive oxygen species” (Bioorg Med Chem, 2009) are described below.

The nature of assay [1]: Cytotoxicity against human NTUB1 cells after 72 hrs by MTT assay. Conditions: NTUB1, 72 h. The format is functional, cell-based. Summed up:
(§1)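 Cells grown in RPMI 1640 with 10% FBS, penicillin/streptomycin and 2 mM L-glutamine at 37 °C under 5% CO₂. Seeded 1800 cells/well, left overnight, then given graded compound concentrations for 72 h; compounds diluted from DMSO, 0.1% DMSO in medium and in controls. MTT 2 mg/mL in PBS for 3 h, formazan dissolved in DMSO, absorbance 540 nm. Viability given as % of control; IC50 by median-effect analysis, mean ± SD.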

In another assay the test system is PC-3. Description: Cytotoxicity against human PC3 cells at 50 uM after 72 hrs by MTT assay. The class given is functional, cell-based. Summed up: as §1
For a further assay, the system named is A549. Briefly: Cytotoxicity against human A549 cells at 50 uM after 72 hrs by MTT assay. The class given is functional, cell-based. Summed up: as §1
Assay [2] can be described thus: Induction of apoptosis in human NTUB1 cells assessed as accumulation at subG1 phase at 20 uM after 24 hrs using propidium iodide staining by flow cytometry. The class given is functional. In outline:
(§2)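 NTUB1 cells plated at 8 × 10⁵ per 10 cm dish and exposed to compound for 24 or 48 h; untreated controls got medium alone. Cells trypsinized, PBS-washed and fixed overnight in ice-cold MeOH at −20 °C, then stained with 50 µg/mL propidium iodide plus RNase A. DNA content was read by flow cytometry, with apoptosis taken as sub-G1 accumulation. Three independent experiments.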

Assay [3] in a line: Cell cycle arrest in human NTUB1 cells assessed as accumulation at G1 phase at 20 uM after 24 hrs using propidium iodide staining by flow cytometry. The class given is functional, cell-based. Summed up: as §2
Assay [4] in a line: Cell cycle arrest in human NTUB1 cells assessed as accumulation at S phase at 20 uM after 24 hrs using propidium iodide staining by flow cytometry. The format is functional, cell-based. Summed up: as §2
A short description of assay [5]: Cell cycle arrest in human NTUB1 cells assessed as accumulation at G2/M phase at 20 uM after 24 hrs using propidium iodide staining by flow cytometry. The format is functional, cell-based. Summed up:
as §2

The nature of assay [6]: Induction of apoptosis in human NTUB1 cells assessed as accumulation at subG1 phase at 40 uM after 24 hrs using propidium iodide staining by flow cytometry. The format is functional. In outline: as §2
Assay [7] can be described thus: Cell cycle arrest in human NTUB1 cells assessed as accumulation at G1 phase at 40 uM after 24 hrs using propidium iodide staining by flow cytometry. The class given is functional, cell-based. Summed up:
as §2

Assay [8] is described as follows: Cell cycle arrest in human NTUB1 cells assessed as accumulation at S phase at 40 uM after 24 hrs using propidium iodide staining by flow cytometry. The class given is functional, cell-based. Summed up: as §2
The nature of assay [9]: Cell cycle arrest in human NTUB1 cells assessed as accumulation at G2/M phase at 40 uM after 24 hrs using propidium iodide staining by flow cytometry. The class given is functional, cell-based. In outline:
as §2

Assay [10] in a line: Cytotoxicity against human NTUB1 cells assessed as cell viability at >30 uM after 72 hrs by MTT assay. The class given is functional. Summed up:
as §1

The target in a further assay is Tubulin (Homo sapiens) (UniProt P68371+Q9H4B7+P0DPH7+P68366+Q13509+Q71U36+P04350+Q3ZCM7+P07437+P68363+Q9BQE3+Q6PEY2+Q13885+Q9BVA1+Q9BUF5). Briefly: Inhibition of tubulin polymerization in human NTUB1 cells assessed as blockade of microtubule assembly at 10 nM by indirect immunofluorescence staining. The format is cell-based. In outline: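 NTUB1 cells on coverslips were treated for 24 h, then fixed in 2% formaldehyde/PBS for 20 min and in cold methanol (−20 °C) for 3 min. Stained with anti-α-tubulin monoclonal antibody for 3 h at room temperature, then rhodamine-conjugated secondary antibody for 1 h in the dark. Mounted in 80% glycerol/PBS and examined by fluorescence microscopy.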

The source made the active and inactive calls. The calls are words filed in the database; no cut-off is given here. Where only a bound is given, the exact number is not on record here.

In [1], `C[C@H]1[C@H](C)CC[C@]2(C(=O)O)CC[C@]3(C)C(=CC[C@@H]4[C@@]5(C)CC[C@H](OC(=O)CCC(=O)O)C(C)(C)[C@@H]5CC[C@]43C)[C@H]12` returned a concentration for half-maximal inhibition (IC50) of 8.65 µM. For the same molecule, the result in the assay on PC-3 and in the assay on A549 was Active. The Activity in assay [2] stood at 7.27%; in assay [3], 13.1%; in [4] it was 18.5%; in assay [5] it was 24.1%; in assay [6] it was 61.37%; in assay [7], 18.9%. In addition, the Activity was 7.51% in assay [8] and 7.36% in assay [9]. Consider `C[C@H]1[C@H](C)CC[C@]2(C(=O)O)CC[C@]3(C)C(=CC[C@@H]4[C@@]5(C)CCC(=O)OC(C)(C)[C@@H]5CC[C@]43C)[C@H]12`, for which the Activity in assay [10] turned out to be 63.91%. The IC50 in assay [1] is more than 30 µM. The molecule `CCCOC(=O)[C@]12CC[C@@H](C)[C@H](C)[C@H]1C1=CC[C@@H]3[C@@]4(C)CC[C@H](O)C(C)(C)[C@@H]4CC[C@@]3(C)[C@]1(C)CC2` gave a concentration for half-maximal inhibition (IC50) in assay [1] of 18.3 µM. Still for that read-out and setting: under `CCOC(=O)[C@]12CC[C@@H](C)[C@H](C)[C@H]1C1=CC[C@@H]3[C@@]4(C)CC[C@H](O)C(C)(C)[C@@H]4CC[C@@]3(C)[C@]1(C)CC2` stands 13.5 µM; under `COC(=O)[C@]12CC[C@@H](C)[C@H](C)[C@H]1C1=CC[C@@H]3[C@@]4(C)CCC(=O)C(C)(C)[C@@H]4CC[C@@]3(C)[C@]1(C)CC2`, 29.6 µM; under `C[C@H]1[C@H](C)CC[C@]2(C(=O)O)CC[C@]3(C)C(=CC[C@@H]4[C@@]5(C)CC[C@H](O)C(C)(C)[C@@H]5CC[C@]43C)[C@H]12` [URSOLIC ACID], 29.4 µM.

As for `C=C(C)[C@@H]1CC[C@]2(C)[C@H](CC=C3[C@@H]4[C@@H](C)[C@H](C)CC[C@]4(C(=O)O)CC[C@]32C)[C@@]1(C)CCC(=O)OC`, in assay [10], the Activity turned out to be 62.77%. The half-maximal inhibitory concentration (IC50) in assay [1] is more than 30 µM. In turn, `CCCCCCOC(=O)[C@]12CC[C@@H](C)[C@H](C)[C@H]1C1=CC[C@@H]3[C@@]4(C)CC[C@H](O)C(C)(C)[C@@H]4CC[C@@]3(C)[C@]1(C)CC2` yielded an IC50 in assay [1] of 26.2 µM. Take `CC(C)=CCOC(=O)[C@]12CC[C@@H](C)[C@H](C)[C@H]1C1=CC[C@@H]3[C@@]4(C)CC[C@H](O)C(C)(C)[C@@H]4CC[C@@]3(C)[C@]1(C)CC2`: in [1], the half-maximal inhibitory concentration (IC50) turned out to be 10.9 µM. Take `CCCC(=O)O[C@H]1CC[C@]2(C)[C@H]3CC=C4[C@@H]5[C@@H](C)[C@H](C)CC[C@]5(C(=O)O)CC[C@@]4(C)[C@]3(C)CC[C@H]2C1(C)C`: the Activity in assay [10] was 76.47%. This molecule also returned an IC50 in assay [1] of more than 30 µM. With `CCCCOC(=O)[C@]12CC[C@@H](C)[C@H](C)[C@H]1C1=CC[C@@H]3[C@@]4(C)CC[C@H](O)C(C)(C)[C@@H]4CC[C@@]3(C)[C@]1(C)CC2`, half-maximal inhibition in assay [1] (IC50) required 15.6 µM. Consider `C[C@H]1[C@H](C)CC[C@]2(C(=O)OCCO)CC[C@]3(C)C(=CC[C@@H]4[C@@]5(C)CC[C@H](O)C(C)(C)[C@@H]5CC[C@]43C)[C@H]12`, for which the half-maximal inhibitory concentration (IC50) in assay [1] was found to be 19.5 µM. Consider `C/C=C/C(=O)O[C@H]1CC[C@]2(C)[C@H]3CC=C4[C@@H]5[C@@H](C)[C@H](C)CC[C@]5(C(=O)O)CC[C@@]4(C)[C@]3(C)CC[C@H]2C1(C)C`, for which the IC50 in assay [1] amounted to 11.9 µM.

With `C=C(C)[C@@H]1CC[C@]2(C)[C@H](CC=C3[C@@H]4[C@@H](C)[C@H](C)CC[C@]4(C(=O)OC)CC[C@]32C)[C@@]1(C)CCC(=O)OC`, the midpoint of inhibition in [1], the IC50, lay at 15.6 µM. Consider `CC(=O)O[C@H]1C(=O)[C@@]2(C)[C@H]([C@H](OC(=O)c3ccccc3)[C@]3(O)C[C@H](OC(=O)[C@H](O)[C@@H](NC(=O)c4ccccc4)c4ccccc4)C(C)=C1C3(C)C)[C@]1(OC(C)=O)CO[C@@H]1C[C@@H]2O`, for which, on Tubulin (Homo sapiens), the result was Active. With `CC(C)CC(=O)O[C@H]1CC[C@]2(C)[C@H]3CC=C4[C@@H]5[C@@H](C)[C@H](C)CC[C@]5(C(=O)O)CC[C@@]4(C)[C@]3(C)CC[C@H]2C1(C)C`, the IC50 in assay [1] was 31 µM.

`CC(=O)O[C@H]1CC[C@]2(C)[C@H]3CC=C4[C@@H]5[C@@H](C)[C@H](C)CC[C@]5(C(=O)O)CC[C@@]4(C)[C@]3(C)CC[C@H]2C1(C)C` [O-ACETYLURSOLIC ACID]: in [1], inhibition was half-maximal at 14.3 µM (IC50).

With `C[C@H]1[C@H](C)CC[C@]2(C(=O)O)CC[C@]3(C)C(=CC[C@@H]4[C@@](C)(CCC(=O)O)[C@H](C(C)(C)O)CC[C@]43C)[C@H]12`, in assay [10], the Activity is 56.04%. The molecule further had an IC50 in [1] of more than 30 µM. The like results for `CCC(=O)O[C@H]1CC[C@]2(C)[C@H]3CC=C4[C@@H]5[C@@H](C)[C@H](C)CC[C@]5(C(=O)O)CC[C@@]4(C)[C@]3(C)CC[C@H]2C1(C)C` were, in that order, 72.53% and more than 30 µM. Regarding `C[C@H]1[C@H](C)CC[C@]2(C(=O)OCC(=O)OC(C)(C)C)CC[C@]3(C)C(=CC[C@@H]4[C@@]5(C)CC[C@H](O)C(C)(C)[C@@H]5CC[C@]43C)[C@H]12`, the Activity in assay [10] is listed as 64.85%. Also, in [1], the 50% inhibitory concentration (IC50) is more than 30 µM.

Molecule `CCCCCOC(=O)[C@]12CC[C@@H](C)[C@H](C)[C@H]1C1=CC[C@@H]3[C@@]4(C)CC[C@H](O)C(C)(C)[C@@H]4CC[C@@]3(C)[C@]1(C)CC2` showed an IC50 in assay [1] of 27.8 µM. Same read-out and setting: next, `C[C@H]1[C@H](C)CC[C@]2(C(=O)O)CC[C@]3(C)C(=CC[C@@H]4[C@@]5(C)CCC(=O)C(C)(C)[C@@H]5CC[C@]43C)[C@H]12` [URSONIC ACID]: 21.4 µM; `COC(=O)[C@]12CC[C@@H](C)[C@H](C)[C@H]1C1=CC[C@@H]3[C@@]4(C)CC[C@H](O)C(C)(C)[C@@H]4CC[C@@]3(C)[C@]1(C)CC2` [METHYL URSOLATE]: 37.1 µM.
